Data: ChEMBL document CHEMBL1131579, “Nitroaromatic amino acids as inhibitors of neuronal nitric oxide synthase” (J Med Chem, 1998)

Experiments:
Nitric oxide synthase 1 [1] = biological target: T1, Nitric oxide synthase 1 (Rattus norvegicus, UniProt P29476); assay: Inhibitory activity against isomeric form of Neuronal nitric oxide synthase measured by citrulline assay
Summary of the method: (§1)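 Rat brain cytosol as nNOS source. Incubated 20 min at ambient temperature with 10 μM purified L-[2,3-3H]arginine, 1 mM NADPH, 2 mM CaCl2 and varying inhibitor. Stopped with EGTA/EDTA/HEPES buffer, pH 5.5. [3H]citrulline separated on Dowex 50WX-8 (Na+) and counted by liquid scintillation. IC50 reported.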

Nitric oxide synthase 3 = biological target: T2, Nitric oxide synthase 3 (Bos taurus, UniProt P29473); assay: Inhibitory activity of conversion of radiolabeled arginine to citrulline by isomeric form of nitric oxide synthase Endothelial nitric oxide synthase from cultured bovine aortic endothelial cells; type: cell-based, Endothelial cell
T2 sequence (P29473 whole entry): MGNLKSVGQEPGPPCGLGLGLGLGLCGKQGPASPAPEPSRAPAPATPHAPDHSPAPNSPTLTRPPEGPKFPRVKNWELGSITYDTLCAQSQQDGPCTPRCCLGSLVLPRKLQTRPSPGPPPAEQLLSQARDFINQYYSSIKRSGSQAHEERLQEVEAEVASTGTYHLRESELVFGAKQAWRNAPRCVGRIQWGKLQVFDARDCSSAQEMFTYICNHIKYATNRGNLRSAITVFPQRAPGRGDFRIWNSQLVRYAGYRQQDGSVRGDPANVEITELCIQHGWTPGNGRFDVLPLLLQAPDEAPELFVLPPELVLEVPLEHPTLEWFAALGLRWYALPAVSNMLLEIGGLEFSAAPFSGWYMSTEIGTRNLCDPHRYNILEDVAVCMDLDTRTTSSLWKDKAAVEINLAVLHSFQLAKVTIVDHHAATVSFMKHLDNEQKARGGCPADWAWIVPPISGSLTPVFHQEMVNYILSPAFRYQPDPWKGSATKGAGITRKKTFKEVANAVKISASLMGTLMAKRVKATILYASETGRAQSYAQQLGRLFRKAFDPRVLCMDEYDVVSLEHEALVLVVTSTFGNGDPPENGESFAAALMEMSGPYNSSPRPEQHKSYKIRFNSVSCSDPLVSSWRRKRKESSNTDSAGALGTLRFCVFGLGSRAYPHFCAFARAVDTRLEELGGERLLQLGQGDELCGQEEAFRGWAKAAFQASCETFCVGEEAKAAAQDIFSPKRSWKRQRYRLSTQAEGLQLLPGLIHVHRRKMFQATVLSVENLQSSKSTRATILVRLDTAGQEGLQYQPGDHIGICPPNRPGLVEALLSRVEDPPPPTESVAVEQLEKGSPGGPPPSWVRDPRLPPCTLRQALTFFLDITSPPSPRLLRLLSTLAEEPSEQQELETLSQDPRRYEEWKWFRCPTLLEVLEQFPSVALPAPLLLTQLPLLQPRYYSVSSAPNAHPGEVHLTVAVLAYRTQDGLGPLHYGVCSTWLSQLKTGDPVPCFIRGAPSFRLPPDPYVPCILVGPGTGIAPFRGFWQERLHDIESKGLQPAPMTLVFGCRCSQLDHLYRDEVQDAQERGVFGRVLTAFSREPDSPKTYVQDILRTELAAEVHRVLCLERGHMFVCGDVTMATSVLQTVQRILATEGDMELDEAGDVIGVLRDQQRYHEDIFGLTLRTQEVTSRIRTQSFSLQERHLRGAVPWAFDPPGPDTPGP
Summary of the method: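 eNOS taken from the CHAPS-solubilized particulate fraction of cultured bovine aortic endothelial cells. Incubated 20 min at ambient temperature with 10 μM L-[2,3-3H]arginine, 1 mM NADPH, 2 mM CaCl2 and graded inhibitor. Stopped at pH 5.5 with EGTA/EDTA; [3H]citrulline isolated on cation-exchange column and counted by scintillation. IC50.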

[2] = biological target: T3, Nitric oxide synthase, inducible (Mus musculus, UniProt P29477); assay: Inhibition of radiolabeled arginine conversion to citrulline by isomeric form of Inducible nitric oxide synthase from mouse RAW 264.7 cells; type: cell-based
T3 sequence (P29477 whole entry): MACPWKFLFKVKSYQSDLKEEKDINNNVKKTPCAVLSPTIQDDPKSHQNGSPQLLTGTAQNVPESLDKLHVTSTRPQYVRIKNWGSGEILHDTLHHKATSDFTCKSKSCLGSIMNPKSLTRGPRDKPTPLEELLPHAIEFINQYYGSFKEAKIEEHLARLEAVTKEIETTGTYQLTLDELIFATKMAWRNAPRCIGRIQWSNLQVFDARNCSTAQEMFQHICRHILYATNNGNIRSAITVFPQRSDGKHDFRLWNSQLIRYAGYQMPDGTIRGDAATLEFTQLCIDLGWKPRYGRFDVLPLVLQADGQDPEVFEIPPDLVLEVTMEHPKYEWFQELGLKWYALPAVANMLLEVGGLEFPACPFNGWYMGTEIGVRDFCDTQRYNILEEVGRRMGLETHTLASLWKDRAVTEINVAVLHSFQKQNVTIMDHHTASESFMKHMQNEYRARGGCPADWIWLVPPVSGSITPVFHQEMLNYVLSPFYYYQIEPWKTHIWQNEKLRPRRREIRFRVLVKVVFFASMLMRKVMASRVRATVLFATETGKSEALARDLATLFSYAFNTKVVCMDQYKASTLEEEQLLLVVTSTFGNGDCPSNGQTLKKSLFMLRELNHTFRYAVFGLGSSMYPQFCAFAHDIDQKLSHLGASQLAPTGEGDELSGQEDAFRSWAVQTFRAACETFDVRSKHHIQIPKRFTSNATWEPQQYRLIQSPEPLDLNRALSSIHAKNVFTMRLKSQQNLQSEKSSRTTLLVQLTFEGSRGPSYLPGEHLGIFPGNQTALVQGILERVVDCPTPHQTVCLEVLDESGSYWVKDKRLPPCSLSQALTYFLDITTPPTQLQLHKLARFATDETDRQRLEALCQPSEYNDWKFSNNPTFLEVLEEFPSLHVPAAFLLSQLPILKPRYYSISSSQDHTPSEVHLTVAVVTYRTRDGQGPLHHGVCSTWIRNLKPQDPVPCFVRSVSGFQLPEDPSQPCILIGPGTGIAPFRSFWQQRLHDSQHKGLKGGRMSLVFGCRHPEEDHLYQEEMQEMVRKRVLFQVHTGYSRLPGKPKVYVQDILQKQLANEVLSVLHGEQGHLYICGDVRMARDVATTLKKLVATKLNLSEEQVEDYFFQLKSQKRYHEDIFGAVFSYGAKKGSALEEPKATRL
Summary of the method: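 Incubated 20 min at ambient temperature with 10 μM [3H]arginine, 1 mM NADPH, no Ca2+, and varying inhibitor. Stopped with EGTA/EDTA buffer, pH 5.5; [3H]citrulline separated on Dowex cation exchanger and counted by scintillation. IC50.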

Nitric oxide synthase 1 [3] = biological target: T1, Nitric oxide synthase 1; assay: Inhibition of arginine to citrulline conversion by Neuronal nitric oxide synthase from rat brain; summary of the method: as §1
Rattus norvegicus [4] = species on record: Rattus norvegicus; assay: Inhibitory activity against N-methyl-D-aspartate (NMDA)-induced cyclic GMP accumulation in rat cerebellar slices; type: functional
Summary of the method: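 Cerebellar slices (0.3 mm, coronal and sagittal) from 8–10-day-old rats, preincubated 105 min in Krebs buffer under 95% O2/5% CO2 at 37 °C, then equilibrated 15 min. Test compound added, followed by 500 μM NMDA for 3 min. Stopped with 50 mM sodium acetate and flash-frozen in liquid nitrogen; cGMP measured by radioimmunoassay after sonication.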

Rattus norvegicus [5] = species on record: Rattus norvegicus; assay: Percent reversal of ACh-induced relaxation at 100 uM in rat thoracic aorta; type: functional
Rattus norvegicus [6] = species on record: Rattus norvegicus; assay: Effective concentration for reversal of ACh-induced relaxation in rat thoracic aorta; type: functional
Summary of the method: (§2)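 Male Sprague-Dawley rat (350–375 g) thoracic aortic rings, endothelium spared, held at 1.25 g resting tension in Krebs buffer (pH 7.4) with 5 μM indomethacin, 37 °C, 5% CO2 in O2. After 1 h equilibration: 1 μM phenylephrine precontraction, then 1 μM ACh relaxation to plateau. Cumulative inhibitor additions, each to plateau, give a concentration-response curve for reversal of the relaxation.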

Rattus norvegicus [7] = species on record: Rattus norvegicus; assay: Reversal of ACh-induced relaxation in rat thoracic aorta; type: functional; summary of the method: as §2
Rattus norvegicus [8] = species on record: Rattus norvegicus; assay: E max (%) calculated for reversal of ACh-induced relaxation in rat thoracic aorta; type: functional
Summary of the method: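 Male Sprague-Dawley rat (350–375 g) thoracic aortic rings, endothelium preserved, held at 1.25 g resting tension at 37 °C in Krebs buffer (pH 7.4) containing 5 μM indomethacin, gassed with 5% CO2 in O2. After 1 h equilibration, rings were precontracted with 1 μM phenylephrine and relaxed with 1 μM ACh. Inhibitor was then added cumulatively, plateau between additions, to build a reversal concentration-response curve.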

T1 sequence (P29476 whole entry): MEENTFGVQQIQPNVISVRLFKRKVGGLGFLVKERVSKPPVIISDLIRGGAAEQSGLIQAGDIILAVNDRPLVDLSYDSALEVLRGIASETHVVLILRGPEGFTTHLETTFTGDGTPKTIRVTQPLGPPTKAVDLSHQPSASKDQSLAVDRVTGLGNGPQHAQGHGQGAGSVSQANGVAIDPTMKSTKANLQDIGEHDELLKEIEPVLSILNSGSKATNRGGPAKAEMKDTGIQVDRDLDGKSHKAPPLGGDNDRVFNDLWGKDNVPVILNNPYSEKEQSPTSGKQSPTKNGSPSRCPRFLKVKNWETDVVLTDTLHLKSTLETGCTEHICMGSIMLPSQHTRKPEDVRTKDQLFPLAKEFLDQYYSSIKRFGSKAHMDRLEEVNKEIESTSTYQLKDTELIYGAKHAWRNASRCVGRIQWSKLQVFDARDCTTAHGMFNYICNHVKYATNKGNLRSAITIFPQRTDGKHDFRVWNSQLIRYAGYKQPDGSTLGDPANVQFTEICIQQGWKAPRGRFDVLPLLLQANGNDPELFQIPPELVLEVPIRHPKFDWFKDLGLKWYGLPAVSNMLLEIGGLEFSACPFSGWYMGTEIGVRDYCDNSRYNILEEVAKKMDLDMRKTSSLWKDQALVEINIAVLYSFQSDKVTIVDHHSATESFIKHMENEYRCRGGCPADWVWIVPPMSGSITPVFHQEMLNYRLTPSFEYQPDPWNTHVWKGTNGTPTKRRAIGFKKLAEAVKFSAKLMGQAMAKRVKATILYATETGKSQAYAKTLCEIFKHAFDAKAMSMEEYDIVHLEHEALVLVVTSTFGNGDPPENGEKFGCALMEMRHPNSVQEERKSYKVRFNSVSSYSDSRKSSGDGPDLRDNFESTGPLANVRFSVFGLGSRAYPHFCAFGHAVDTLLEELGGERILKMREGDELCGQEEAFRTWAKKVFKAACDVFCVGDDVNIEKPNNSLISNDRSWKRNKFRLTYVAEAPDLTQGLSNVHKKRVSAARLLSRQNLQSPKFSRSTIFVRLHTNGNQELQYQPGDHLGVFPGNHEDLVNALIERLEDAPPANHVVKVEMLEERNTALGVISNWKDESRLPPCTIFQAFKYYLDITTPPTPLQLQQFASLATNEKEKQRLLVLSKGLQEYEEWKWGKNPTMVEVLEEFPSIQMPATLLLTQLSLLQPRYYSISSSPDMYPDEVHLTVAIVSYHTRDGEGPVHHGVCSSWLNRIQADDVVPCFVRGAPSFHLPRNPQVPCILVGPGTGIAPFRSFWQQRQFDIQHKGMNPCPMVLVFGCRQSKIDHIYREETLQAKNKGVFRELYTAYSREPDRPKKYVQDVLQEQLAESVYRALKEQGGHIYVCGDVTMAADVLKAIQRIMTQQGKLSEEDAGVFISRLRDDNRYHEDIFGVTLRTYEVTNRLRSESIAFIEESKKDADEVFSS

Compound | IC50 (Nitric oxide synthase 1 [1]) [µM] | IC50 (Nitric oxide synthase 3) [µM] | IC50 [2] [µM] | IC50 (Nitric oxide synthase 1 [3]) [µM] | further results
Cc1ccc([N+](=O)[O-])c(N)c1 | 70 | – | – | – | –
N[C@@H](CCCNc1c([N+](=O)[O-])cccc1[N+](=O)[O-])C(=O)O | 30 | 60 | – | – | –
Cc1ccc([N+](=O)[O-])c(SCCC[C@H](N)C(=O)O)c1 | – | 9 | 4 | 5 | IC50 (Rattus norvegicus [4]): 37 µM
N[C@@H](CCCNc1ccc(C(=O)O)cc1[N+](=O)[O-])C(=O)O | > 100 | – | > 100 | – | –
Cc1cccc(NCCC[C@H](N)C(=O)O)c1 | – | – | > 100 | > 100 | –
Cc1ccc([N+](=O)[O-])c(OCCC[C@H](N)C(=O)O)c1 | – | 10 | 80 | 4 | –
Cc1ccc([N+](=O)[O-])c(NCCCCN)c1 | – | 20 | 9 | 2.5 | –
N[C@@H](CCCNc1ccc([N+](=O)[O-])cc1[N+](=O)[O-])C(=O)O | 100 | – | – | – | –
N[C@@H](CCCNc1ccc(C(F)(F)F)cc1[N+](=O)[O-])C(=O)O | > 100 | – | > 100 | – | –
Cc1cccc(SCCC[C@H](N)C(=O)O)c1 | – | – | > 100 | > 100 | –
N=C(NCCC[C@H](N)C(=O)O)N[N+](=O)[O-] [NITROARGININE] | – | – | 14 | – | EC50 (Rattus norvegicus [6]): 3 µM; IC50 (Rattus norvegicus [4]): 0.2 µM; Emax (Rattus norvegicus [8]): 138%
CNC(=N)NCCC[C@H](N)C(=O)O [TILARGININE] | – | – | – | – | EC50 (Rattus norvegicus [6]): 14 µM; IC50 (Rattus norvegicus [4]): 3 µM; Emax (Rattus norvegicus [8]): 119%

More lines, main results first:

IC50 (Nitric oxide synthase 1 [1]) [µM] | IC50 (Nitric oxide synthase 3) [µM] | IC50 [2] [µM] | IC50 (Nitric oxide synthase 1 [3]) [µM] | Compound | further results
> 100 | > 100 | > 100 | – | N[C@@H](CCCNc1ccc(F)cc1[N+](=O)[O-])C(=O)O | –
– | – | > 100 | > 100 | Cc1ccc([N+](=O)[O-])c(NCC[C@H](N)C(=O)O)c1 | –
> 100 | – | > 100 | – | Cc1ccc(NCCC[C@H](N)C(=O)O)c([N+](=O)[O-])c1 | –
100 | 100 | > 100 | – | N[C@@H](CCCNc1ccccc1[N+](=O)[O-])C(=O)O | –
– | 5 | 11 | 2.5 | Cc1ccc([N+](=O)[O-])c(NCCC[C@H](N)C(=O)O)c1 | IC50 (Rattus norvegicus [4]): 33 µM; Emax at 100 µM (Rattus norvegicus [5]): 41%
– | 40 | 5 | 3 | Cc1ccc([N+](=O)[O-])c(NCCC[C@H](N)CO)c1 | EC50 (Rattus norvegicus [6]): 17 µM; Emax (Rattus norvegicus [7]): 106%
– | – | > 100 | > 100 | N[C@@H](CCCNc1cc(O)ccc1[N+](=O)[O-])C(=O)O | –
